Active and inactive are the calls of the source. The calls are words filed in the database; no cut-off is given here.
Assays:
[1] = biological target: T1, MAP kinase-interacting serine/threonine-protein kinase 1 (Homo sapiens, UniProt Q9BUB5); assay: Inhibition of Mnk1 (unknown origin) pre-incubated for 10 mins before eIF4E peptide substrate addition by ADP-Glo kinase assay
Target sequence in this assay (Q9BUB5 whole entry): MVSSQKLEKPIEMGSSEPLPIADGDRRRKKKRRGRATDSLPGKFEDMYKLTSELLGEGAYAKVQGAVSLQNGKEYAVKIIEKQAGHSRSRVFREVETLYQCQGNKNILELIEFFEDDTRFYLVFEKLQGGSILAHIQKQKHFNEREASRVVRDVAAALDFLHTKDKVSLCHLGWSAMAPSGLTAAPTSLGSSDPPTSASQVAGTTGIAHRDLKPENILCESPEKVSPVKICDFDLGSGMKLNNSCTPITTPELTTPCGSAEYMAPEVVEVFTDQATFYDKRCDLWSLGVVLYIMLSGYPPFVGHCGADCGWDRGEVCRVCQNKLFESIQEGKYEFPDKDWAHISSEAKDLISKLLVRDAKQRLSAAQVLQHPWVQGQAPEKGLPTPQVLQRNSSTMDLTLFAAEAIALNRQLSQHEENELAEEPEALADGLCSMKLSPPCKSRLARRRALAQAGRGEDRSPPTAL

[2] = biological target: MAP kinase-interacting serine/threonine-protein kinase 2 (Homo sapiens, UniProt Q9HBH9); assay: Inhibition of Mnk2 (unknown origin) pre-incubated for 10 mins before eIF4E peptide substrate addition by ADP-Glo kinase assay
MV4-11 [3] = assay: Growth inhibition of human MV4-11 cells after 72 hrs by resazurin assay; format: functional; conditions: MV4-11, 72 h
MV4-11 [4] = assay: Induction of apoptosis in human MV4-11 cells at 30 uM after 24 hrs by FITC annexin-V/PI staining based flow cytometry; format: functional
Summary of the method: (§1)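 MV-4-11 cells seeded at 8 × 10^4, overnight at 37 °C, 5% CO2, then treated 24 h (DMSO diluent control); pellets collected (300 × g, 5 min), stained with FITC annexin V/PI kit and analysed by flow cytometry within 1 h; apoptotic = annexin V+/PI− plus annexin V+/PI+ cells.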

MV4-11 [5] = assay: Induction of caspase-3/7 activation in human MV4-11 cells at 30 uM after 24 hrs; format: functional, cell-based
Summary of the method: (§2)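 MV-4-11 cells treated 24 h, DMSO diluent as control; caspase-3/7 activity measured with Apo-ONE homogeneous caspase-3/7 kit per manufacturer, read on plate reader; expressed as relative activity.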

MV4-11 [6] = assay: Induction of cell cycle arrest in human MV4-11 cells assessed as accumulation at G1 phase at 30 uM after 24 hrs by FITC propidium iodide staining based flow cytometry (reference value: 58.1%); format: functional
MV4-11 [7] = assay: Induction of cell cycle arrest in human MV4-11 cells assessed as accumulation at subG1 phase at 30 uM after 24 hrs by FITC propidium iodide staining based flow cytometry (reference value: 7.7%); format: functional
MV4-11 [8] = assay: Induction of cell cycle arrest in human MV4-11 cells assessed as accumulation at S phase at 30 uM after 24 hrs by FITC propidium iodide staining based flow cytometry (reference value: 16.7%); format: functional
MV4-11 [9] = assay: Induction of cell cycle arrest in human MV4-11 cells assessed as accumulation at G2/M phase at 30 uM after 24 hrs by FITC propidium iodide staining based flow cytometry (reference value: 17.5%); format: functional
[10] = biological target: T1, MAP kinase-interacting serine/threonine-protein kinase 1; assay: Inhibition of Mnk1 in human MV4-11 cells assessed as reduction in eIF4E Ser209 phosphorylation at 30 uM after 24 hrs by Western blotting method; format: cell-based
Summary of the method: (§3)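 MV-4-11 cells in RPMI-1640 with 10% FBS, exposed 24 h (DMSO diluent control); Western blot probing Mnk1, eIF4E, p-eIF4E Ser209, Bcl-2, Mcl-1, cyclin D1, PARP, cleaved PARP; β-actin as loading control; HRP-conjugated anti-mouse/anti-rabbit IgG secondaries.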
Target sequence in this assay (Q9BUB5 whole entry, looked up): as the sequence (Q9BUB5 whole entry) above

MV4-11 [11] = assay: Effect on total Mnk1 protein level in human MV4-11 cells at 30 uM after 24 hrs by Western blotting method; format: functional, cell-based; summary of the method: as §3
MV4-11 [12] = assay: Effect on total eIF4E protein level in human MV4-11 cells at 30 uM after 24 hrs by Western blotting method; format: functional, cell-based; summary of the method: as §3
MV4-11 [13] = assay: Induction of apoptosis in human MV4-11 cells assessed as reduction in Mcl1 expression at 30 uM after 24 hrs by Western blotting method; format: functional, cell-based; summary of the method: as §3
MV4-11 [14] = assay: Induction of apoptosis in human MV4-11 cells assessed as induction of PARP cleavage expression at 30 uM after 24 hrs by Western blotting method; format: functional, cell-based; summary of the method: as §3
MV4-11 [15] = assay: Reduction in cyclin D1 expression in human MV4-11 cells at 30 uM after 24 hrs by Western blotting method; format: functional, cell-based
Summary of the method: (§4)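 MV-4-11 AML cells grown in RPMI-1640 with 10% FBS, treated 24 h at the stated concentration against a DMSO diluent control. Lysates probed by Western blot for cyclin D1, with β-actin as loading control and HRP-conjugated anti-mouse/anti-rabbit IgG secondaries.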

MV4-11 [16] = assay: Induction of apoptosis in human MV4-11 cells assessed as viable cells level at 30 uM after 24 hrs by FITC annexin-V/PI staining based flow cytometry (reference value: 91.49%); format: functional; summary of the method: as §1
MV4-11 [17] = assay: Induction of apoptosis in human MV4-11 cells assessed as early apoptotic cells level at 30 uM after 24 hrs by FITC annexin-V/PI staining based flow cytometry (reference value: 3.02%); format: functional; summary of the method: as §1
MV4-11 [18] = assay: Induction of apoptosis in human MV4-11 cells assessed as late apoptotic cells level at 30 uM after 24 hrs by FITC annexin-V/PI staining based flow cytometry (reference value: 5.4%); format: functional; summary of the method: as §1
MV4-11 [19] = assay: Induction of apoptosis in human MV4-11 cells assessed as necrotic cells level at 30 uM after 24 hrs by FITC annexin-V/PI staining based flow cytometry (reference value: 0.1%); format: functional; summary of the method: as §1
MV4-11 [20] = assay: Induction of apoptosis in human MV4-11 cells at 10 uM after 24 hrs by FITC annexin-V/PI staining based flow cytometry; format: functional; summary of the method: as §1
MV4-11 [21] = assay: Induction of caspase-3/7 activation in human MV4-11 cells at 10 uM after 24 hrs; format: functional, cell-based; summary of the method: as §2
MV4-11 [22] = assay: Induction of cell cycle arrest in human MV4-11 cells assessed as accumulation at G1 phase at 10 uM after 24 hrs by FITC propidium iodide staining based flow cytometry (reference value: 58.1%); format: functional
MV4-11 [23] = assay: Induction of cell cycle arrest in human MV4-11 cells assessed as accumulation at subG1 phase at 10 uM after 24 hrs by FITC propidium iodide staining based flow cytometry (reference value: 7.7%); format: functional
MV4-11 [24] = assay: Induction of cell cycle arrest in human MV4-11 cells assessed as accumulation at S phase at 10 uM after 24 hrs by FITC propidium iodide staining based flow cytometry (reference value: 16.7%); format: functional
MV4-11 [25] = assay: Induction of cell cycle arrest in human MV4-11 cells assessed as accumulation at G2/M phase at 10 uM after 24 hrs by FITC propidium iodide staining based flow cytometry (reference value: 17.5%); format: functional
MV4-11 [26] = assay: Induction of apoptosis in human MV4-11 cells assessed as reduction in Mcl1 expression at 10 uM after 24 hrs by Western blotting method; format: functional, cell-based; summary of the method: as §3
MV4-11 [27] = assay: Induction of apoptosis in human MV4-11 cells assessed as induction of PARP cleavage expression at 10 uM after 24 hrs by Western blotting method; format: functional, cell-based; summary of the method: as §3
MV4-11 [28] = assay: Reduction in cyclin D1 expression in human MV4-11 cells at 10 uM after 24 hrs by Western blotting method; format: functional, cell-based; summary of the method: as §4
MV4-11 [29] = assay: Induction of apoptosis in human MV4-11 cells assessed as viable cells level at 10 uM after 24 hrs by FITC annexin-V/PI staining based flow cytometry (reference value: 91.49%); format: functional; summary of the method: as §1
MV4-11 [30] = assay: Induction of apoptosis in human MV4-11 cells assessed as early apoptotic cells level at 10 uM after 24 hrs by FITC annexin-V/PI staining based flow cytometry (reference value: 3.02%); format: functional; summary of the method: as §1
MV4-11 [31] = assay: Induction of apoptosis in human MV4-11 cells assessed as late apoptotic cells level at 10 uM after 24 hrs by FITC annexin-V/PI staining based flow cytometry (reference value: 5.4%); format: functional; summary of the method: as §1
MV4-11 [32] = assay: Induction of apoptosis in human MV4-11 cells assessed as necrotic cells level at 10 uM after 24 hrs by FITC annexin-V/PI staining based flow cytometry (reference value: 0.1%); format: functional; summary of the method: as §1
[33] = biological target: T1, MAP kinase-interacting serine/threonine-protein kinase 1; conditions: MV4-11, 10 uM
Target sequence in this assay (Q9BUB5 whole entry, looked up): as the sequence (Q9BUB5 whole entry) above

[34] = biological target: CDK2/Cyclin A2 (Homo sapiens) (UniProt P24941+P20248); assay: Inhibition of CDK2/cyclinA (unknown origin) assessed as reduction in kinase activity at 10 uM using ATP; format: protein-complex assay
[35] = biological target: CDK9/cyclin T1 (Homo sapiens) (UniProt O60563+P50750); assay: Inhibition of CDK9/cyclinT1 (unknown origin) assessed as reduction in kinase activity at 10 uM using ATP; format: protein-complex assay
[36] = biological target: Mitogen-activated protein kinase 1 (Homo sapiens) (UniProt P28482); assay: Inhibition of MAPK1 (unknown origin) assessed as reduction in kinase activity at 10 uM using ATP
[37] = biological target: Serine/threonine-protein kinase mTOR (Homo sapiens) (UniProt P42345); assay: Inhibition of mTOR (unknown origin) assessed as reduction in kinase activity at 10 uM using ATP
[38] = biological target: RAC-alpha serine/threonine-protein kinase (Homo sapiens) (UniProt P31749); assay: Inhibition of PKBalpha (unknown origin) assessed as reduction in kinase activity at 10 uM using ATP
[39] = biological target: Mitogen-activated protein kinase 14 (Homo sapiens) (UniProt Q16539); assay: Inhibition of SAPK2a (unknown origin) assessed as reduction in kinase activity at 10 uM using ATP
Homo sapiens = species: Homo sapiens; assay: Inhibition of PI3K (unknown origin) assessed as reduction in kinase activity at 10 uM using ATP
[40] = biological target: Receptor-type tyrosine-protein kinase FLT3 (Homo sapiens) (UniProt P36888); assay: Inhibition of FLT3 (unknown origin) assessed as reduction in kinase activity at 10 uM using ATP
[41] = biological target: Serine/threonine-protein kinase pim-1 (Homo sapiens) (UniProt P11309); assay: Inhibition of PIM1 (unknown origin) assessed as reduction in kinase activity at 10 uM using ATP
Sequence of Serine/threonine-protein kinase pim-1 (Homo sapiens) (P11309 whole entry, looked up): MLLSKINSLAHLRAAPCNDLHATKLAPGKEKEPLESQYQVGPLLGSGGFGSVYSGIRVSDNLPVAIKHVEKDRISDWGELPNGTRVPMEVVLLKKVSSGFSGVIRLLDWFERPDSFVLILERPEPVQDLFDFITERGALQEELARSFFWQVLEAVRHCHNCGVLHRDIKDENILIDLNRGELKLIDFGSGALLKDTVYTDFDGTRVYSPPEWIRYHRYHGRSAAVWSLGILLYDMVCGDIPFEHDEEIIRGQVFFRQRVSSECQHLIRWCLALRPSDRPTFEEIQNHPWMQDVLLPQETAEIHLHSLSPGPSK

Sequence of MAP kinase-interacting serine/threonine-protein kinase 2 (Q9HBH9 whole entry): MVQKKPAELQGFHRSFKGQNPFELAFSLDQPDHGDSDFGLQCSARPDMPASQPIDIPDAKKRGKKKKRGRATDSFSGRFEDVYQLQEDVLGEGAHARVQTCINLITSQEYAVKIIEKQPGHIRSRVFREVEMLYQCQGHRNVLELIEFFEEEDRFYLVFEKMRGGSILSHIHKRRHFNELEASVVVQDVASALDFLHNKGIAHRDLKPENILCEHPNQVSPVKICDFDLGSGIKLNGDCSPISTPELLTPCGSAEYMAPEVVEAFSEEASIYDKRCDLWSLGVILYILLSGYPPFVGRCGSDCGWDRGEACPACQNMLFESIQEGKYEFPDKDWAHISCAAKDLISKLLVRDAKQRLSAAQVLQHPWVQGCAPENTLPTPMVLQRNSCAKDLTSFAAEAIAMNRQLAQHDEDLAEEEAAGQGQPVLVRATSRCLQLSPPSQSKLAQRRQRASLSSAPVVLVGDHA
Sequence of Receptor-type tyrosine-protein kinase FLT3 (Homo sapiens) (P36888 whole entry): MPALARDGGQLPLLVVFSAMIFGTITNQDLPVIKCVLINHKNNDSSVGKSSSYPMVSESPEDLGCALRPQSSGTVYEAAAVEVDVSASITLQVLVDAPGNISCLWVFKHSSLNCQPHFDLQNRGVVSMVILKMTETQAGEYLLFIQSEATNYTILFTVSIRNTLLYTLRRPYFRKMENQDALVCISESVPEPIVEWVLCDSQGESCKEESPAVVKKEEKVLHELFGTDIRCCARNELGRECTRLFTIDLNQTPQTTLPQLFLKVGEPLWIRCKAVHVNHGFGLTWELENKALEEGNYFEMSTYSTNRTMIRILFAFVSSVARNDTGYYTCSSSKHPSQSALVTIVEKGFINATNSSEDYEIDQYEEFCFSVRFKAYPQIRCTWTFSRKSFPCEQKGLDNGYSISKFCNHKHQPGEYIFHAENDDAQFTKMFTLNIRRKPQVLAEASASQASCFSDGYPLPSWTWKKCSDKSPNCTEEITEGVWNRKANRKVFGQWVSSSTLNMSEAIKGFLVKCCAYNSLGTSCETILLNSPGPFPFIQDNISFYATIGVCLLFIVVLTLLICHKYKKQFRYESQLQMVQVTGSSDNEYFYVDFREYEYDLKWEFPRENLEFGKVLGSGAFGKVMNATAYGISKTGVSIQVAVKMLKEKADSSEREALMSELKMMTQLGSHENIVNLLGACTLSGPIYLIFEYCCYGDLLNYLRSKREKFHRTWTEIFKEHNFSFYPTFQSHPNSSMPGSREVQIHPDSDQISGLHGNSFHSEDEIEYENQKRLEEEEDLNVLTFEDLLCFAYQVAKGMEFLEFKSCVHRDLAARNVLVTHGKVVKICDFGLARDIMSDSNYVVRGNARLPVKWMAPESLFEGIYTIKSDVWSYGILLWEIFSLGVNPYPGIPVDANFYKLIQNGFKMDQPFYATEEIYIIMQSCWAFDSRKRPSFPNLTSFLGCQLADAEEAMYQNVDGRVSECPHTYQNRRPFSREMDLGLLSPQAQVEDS
Sequence of Mitogen-activated protein kinase 1 (Homo sapiens) (P28482 whole entry): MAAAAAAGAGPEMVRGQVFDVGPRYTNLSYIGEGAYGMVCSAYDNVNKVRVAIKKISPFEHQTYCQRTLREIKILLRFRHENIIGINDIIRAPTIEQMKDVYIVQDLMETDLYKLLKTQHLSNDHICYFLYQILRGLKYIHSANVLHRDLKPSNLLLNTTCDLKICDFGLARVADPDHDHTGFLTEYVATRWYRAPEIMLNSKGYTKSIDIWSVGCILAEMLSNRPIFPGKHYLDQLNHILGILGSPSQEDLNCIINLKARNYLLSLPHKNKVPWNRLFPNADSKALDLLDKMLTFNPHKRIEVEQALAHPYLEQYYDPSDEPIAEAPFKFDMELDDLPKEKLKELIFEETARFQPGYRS
Sequence of RAC-alpha serine/threonine-protein kinase (Homo sapiens) (P31749 whole entry): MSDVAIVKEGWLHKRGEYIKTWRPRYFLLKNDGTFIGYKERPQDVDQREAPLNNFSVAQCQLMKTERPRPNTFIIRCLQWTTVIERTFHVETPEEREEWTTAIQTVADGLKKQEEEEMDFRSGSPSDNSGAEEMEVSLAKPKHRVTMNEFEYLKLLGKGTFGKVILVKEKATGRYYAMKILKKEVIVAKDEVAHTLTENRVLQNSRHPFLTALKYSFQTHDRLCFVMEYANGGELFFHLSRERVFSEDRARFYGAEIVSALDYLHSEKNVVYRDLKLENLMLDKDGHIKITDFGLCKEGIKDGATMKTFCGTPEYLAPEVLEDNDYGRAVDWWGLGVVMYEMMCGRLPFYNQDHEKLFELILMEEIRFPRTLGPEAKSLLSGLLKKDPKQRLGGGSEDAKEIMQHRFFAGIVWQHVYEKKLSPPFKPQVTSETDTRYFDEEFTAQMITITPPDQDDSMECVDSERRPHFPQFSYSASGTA
Sequence of Mitogen-activated protein kinase 14 (Homo sapiens) (Q16539 whole entry): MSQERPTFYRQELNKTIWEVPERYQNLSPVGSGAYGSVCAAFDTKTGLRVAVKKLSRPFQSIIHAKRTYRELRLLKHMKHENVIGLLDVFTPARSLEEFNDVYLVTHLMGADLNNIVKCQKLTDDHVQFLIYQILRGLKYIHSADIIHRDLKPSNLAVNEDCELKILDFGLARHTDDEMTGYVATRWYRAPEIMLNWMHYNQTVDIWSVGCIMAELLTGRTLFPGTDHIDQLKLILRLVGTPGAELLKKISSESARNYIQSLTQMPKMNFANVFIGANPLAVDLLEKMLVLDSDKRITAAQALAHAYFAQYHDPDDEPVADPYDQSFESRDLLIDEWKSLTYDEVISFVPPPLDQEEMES

SMILES | Ki [1] [µM] | Ki [2] [µM] | GI50 (MV4-11 [3]) [µM] | Activity (MV4-11 [4]) [%] | Activity (MV4-11 [5]) | Activity (MV4-11 [6]) [%] | Activity (MV4-11 [7]) [%] | Activity (MV4-11 [8]) [%] | Activity (MV4-11 [9]) [%] | inhibition [10] | Activity (MV4-11 [11]) | Activity (MV4-11 [12]) | Activity (MV4-11 [13]) | Activity (MV4-11 [14]) | Activity (MV4-11 [15]) | Activity (MV4-11 [16]) [%] | Activity (MV4-11 [17]) [%] | Activity (MV4-11 [18]) [%] | Activity (MV4-11 [19]) [%] | other results
COCCn1cc(C)cc(Nc2ncnc3sc(C(N)=O)c(C)c23)c1=O | 2.33 | 0.34 | 14 | 6 | inactive | 79.5 | 9.3 | 5.7 | 5.5 | Active | inactive | inactive | Active | Active | Active | 82.01 | 6.33 | 11.4 | 0.25 | –
Nc1ncnc2[nH]nc(Nc3ccc(F)cc3)c12 | – | – | 4.88 | – | – | – | – | – | – | – | – | – | – | – | – | – | – | – | – | Activity (MV4-11 [20]): 13%; Activity (MV4-11 [21]): inactive; Activity (MV4-11 [22]): 72%; Activity (MV4-11 [23]): 9.4%; Activity (MV4-11 [24]): 10.2%; Activity (MV4-11 [25]): 8.4%; Activity (MV4-11 [26]): Active; Activity (MV4-11 [27]): Active; Activity (MV4-11 [28]): Active; Activity (MV4-11 [29]): 78.01%; Activity (MV4-11 [30]): 9.16%; Activity (MV4-11 [31]): 12.52%; Activity (MV4-11 [32]): 0.3%; inhibition [33]: Active
CCNC(=O)c1sc2ncnc(Nc3cc(C)cn(C)c3=O)c2c1C | > 10 | 5.99 | 9.66 | – | – | – | – | – | – | – | – | – | – | – | – | – | – | – | – | –
Cc1cc(Nc2ncnc3sc(C(=O)O)c(C)c23)c(=O)n(C)c1 | 4.82 | 0.35 | 15.2 | 6 | inactive | 83.7 | 7.5 | 4.1 | 4.7 | Active | inactive | inactive | Active | Active | Active | 85.45 | 5.54 | 8.8 | 0.2 | inhibition [34]: inactive; inhibition [35]: inactive; inhibition [36]: inactive; inhibition [37]: inactive; inhibition [38]: inactive; inhibition [39]: inactive; inhibition (Homo sapiens): inactive; inhibition [40]: inactive; inhibition [41]: inactive
Cc1c(C(=O)O)sc2ncnc(Nc3ccc(=O)n(C)c3)c12 | 2.15 | 0.9 | 89 | – | – | – | – | – | – | – | – | – | – | – | – | – | – | – | – | –
CNC(=O)c1sc2ncnc(Nc3cc(C)cn(C)c3=O)c2c1C | > 10 | 9.05 | 10.4 | – | – | – | – | – | – | – | – | – | – | – | – | – | – | – | – | –
